Measured values reported in the EternaBench riboswitch data.

Tested on: MS2 coat protein
Test: apparent Kd, MS2 coat protein; higher = weaker binding; RNA-MaP array; FMN 200 µM where present
Outline: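 Apparent Kd: the median of filtered binding-curve fits from single clusters. Designs were transcribed on Illumina sequencing-chip clusters by stalled E. coli RNA polymerase and titrated with SNAP-549-labelled MS2 coat protein from 0.7 or 1.5 nM, doubling to 3 µM, in 100 mM Tris-HCl pH 7.5, 80 mM KCl, 4 mM MgCl2, BSA, DTT, yeast tRNA and Tween-20. Each series ran without and then with constant ligand, and green signal was normalised to red-channel RNA signal and control-cluster median Fmax.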

[1] = designed as: OFF switch for flavin mononucleotide, no ligand
[2] = ligand present: flavin mononucleotide, designed as: OFF switch for flavin mononucleotide
[3] = designed as: ON switch for flavin mononucleotide, no ligand
[4] = ligand present: flavin mononucleotide, designed as: ON switch for flavin mononucleotide

Sequence | apparent Kd [1] | apparent Kd [2] | apparent Kd [3] | apparent Kd [4]
GUCAGCUCGUGAGGAUAUACAUCACUGCUUCGGCAGUGUAUUAAGACUACAUGAGGAUCACCCAUGUAGAAGGCACGAGCUGAU | 17.4 nM | 17.9 nM | – | –
GUCAGCUCGUGAGGAUAUACAUGUGCUGGAGACAGCACUAAUUAAAUCACAUGAGGAUCACCCAUGUAGAAGGCACGAGCUGAU | 16.6 nM | 26.4 nM | – | –
GUCAGCUCGUGAGGAUAUACAUGUGCUGGAGACAGCACUAUUGUGUUCACAUGAGGAUCACCCAUGUAGAAGGCACGAGCUGAU | 18.3 nM | 85.5 nM | – | –
GUCAGCUCGUGAGGAUAUACAUGUGCUGGAUACAGCACUAAAGUUUUCACAUGAGGAUCACCCAUGUAGAAGGCACGAGCUGAU | 15.3 nM | 33.9 nM | – | –
GUCAGCUCGUGAGGAUAUACGACACUGCUUCGGCAGUGUAUUAAGAUCACAUGAGGAUCACCCAUGUAGAAGGCACGAGCUGAU | 8.64 nM | 145 nM | – | –
GUCAGCUCGUGAGGAUAUUCAACACUGCUUCGGCAGUGUAUUAAGAUCACAUGAGGAUCACCCAUGUAGAAGGCACGAGCUGAU | 5.79 nM | 10.8 nM | – | –
GUCAUGUUAGGAUAUCUGACAUGUGACUUCGGUCACUGUCCAGAGAAGGAACAUGAGGAUCACCCAUGUUGGAC | 55.6 nM | 63.9 nM | – | –
GUCCGGAGGGAGAAGGGCUAGGAGGUCCAGCUUAUGUGUGUUGCAACAUGAGGAUCACCCAUGUAGCAGGAUAUCCCUUUUACA | 47 nM | 233 nM | – | –
GUCGAAACCAUACUGGUCGACGGUCAGGAUAUACAUGAGGAUCACCCAUGUGCUAUUGAUACUAUGUAGAAGGGACCCACCGCA | 15.2 nM | – | – | –
GUCGGAAACGACAAAAGUAGCAUACGAGAAGGCUGAUCCACGACAUGAGGAUCACCCAUGUACUUAGAGGAUAUUGGAUGCUAC | – | – | 110 nM | 26.1 nM
GUCGGAAACGACAAAGUAGCAUAGGAGGAUAUUCAUCCUCACAUGAGGAUCACCCAUGUAAAUUGGGAGAAGGCCUAUGCUACA | – | – | 515 nM | 301 nM
GUCGUACAAGGAUAUACGGUGAGCUGUGAGUUAUCUGGGACACAUGAGGAUCACCCAUGUAGAAGGUGUCGACA | 310 nM | 470 nM | – | –
GUCGUGUGAGGAUAUGGAUAGACGCAGUGACAGUCAGCGACCUAGAAGGCACAUGAGGAUCACCCAUGUAUGUG | 47.2 nM | 100 nM | – | –
GUCUACCUAGGAUAUACAUGAGGAUCACCCAUGUACAGUUUCGUCUAGGGAUACUCGCGUAGAAGGAGGUAGAU | 32.2 nM | 22.9 nM | – | –
GUCUCAGCUGAGGAUAUUAUCUGGCUCGACCGAUAAGAAGGCAGUACAUGAGGAUCACCCAUGUGGUUCGUUCG | 37.6 nM | 84.9 nM | – | –
GUCUGAUUGUAGAAGGUACUUAAUACUCAUGUAACAUGAGGAUCACCCAUGUAUCAUCAAUAUUGUAAGGAUAUACAAAUCUCA | – | – | 150 nM | 28.4 nM
GUCUUUUUACAGAAGGUGUUUAACAUGAGGAUCACCCAUGUAUAUAUGGUUAAAUUUGAUAAUAACAAGGAUAUGUACUAAUCA | – | – | 53.4 nM | 46.4 nM
GUGAAACAUGAGGAUCACCCAUGUGAGGAUAUGAUACUAUGUACUUCGGUACAUAGUAUCAGAAGGCACAGUGA | 96.1 nM | 282 nM | – | –
GUGAAGAUAGCAGGAUAUCUAUUUCCUACAUGAGGAUCACCCAUGUAGGUGAUUAGCCGAGUAAAGGAGAAGGGCUAUCUUUAC | – | – | 6.62 nM | 5.81 nM
GUGAAGUAAGGAUAUAGUGGAAAAGAUAAGGUAUGAGAGUUCUAGAAGGUACAUGAGGAUCACCCAUGUUAGGG | 301 nM | 186 nM | – | –
GUGACGAAUGUAGGAUAUGCUGAGGAAUACUCAGCAGAAGGACAUGAGGAUCACCCAUGUACUAUGAGUGAAUAAUAACGUCAC | 77.4 nM | 881 nM | – | –
GUGACGAAUGUAGGAUAUGCUGAGGAAUACUCAGCAGAAGGACAUGAGGAUCACCCAUGUCAUCCUUAUAAUAAAUAACGUCAC | 12.6 nM | 18.1 nM | – | –
GUGAGACAUGAGGAUCACCCAUGUCAGGAUAUGAUACUAUGUACUUCGGUACAUAGUAUCAGAAGGGACAGUGA | 53.6 nM | 66.7 nM | – | –
GUGAGCUCGUGAGGAUAUACAACACUGCUUCGGCAGUGUAUUAAGAUCACAUGAGGAUCACCCAUGUAGAAGGCACGAGCUGAU | 14.5 nM | 272 nM | – | –
GUGCACAUUCGAGGAUAUCGGAGAGAGAUCAUUCGAGAAGGCGAUUCAUGAUGUAUUAUCCUGGACAUGAGGAUCACCCAUGUG | – | – | 361 nM | 107 nM
GUGCACAUUCGAGGAUAUCGGAGAGGAGUCCUUCGAGAAGGCGAUUCGUGCCGUGUUAUUCUGGACAUGAGGAUCACCCAUGUG | – | – | 106 nM | 35.7 nM
GUGCAUUACGAGAAGGCGUACUGGUGAAUAUAAAACGACAAAGGUACAUGAGGAUCACCCAUGUACGAGGAUAUCGAUUUGGCU | 11 nM | 39.7 nM | – | –
GUGCCUAACUAGAAGGCAGUGUGCAAAGCAUUCUGAGGAUAUGGGUUCCGGAAACGGACAUGAGGAUCACCCAUGUGGCACAAA | – | – | 424 nM | 26.7 nM

Sequence | apparent Kd [1] | apparent Kd [2] | apparent Kd [3] | apparent Kd [4]
GUGCCUCAGAACAUGAGGAUCACCCAUGUGCUGCGGGCACCGUAGGAUAUGAUGGUACGCUACCAUCAGAAGGAUGAUGGUACC | – | – | 4.83 nM | 4.92 nM
GUGCCUUAUGAGAAGGCGAUCAUGAAACAUGAUCGAGGAUAUCAUGAAAACAUGAGGAUCACCCAUGUAUGGGUAUUAUGGUAC | – | – | 107 nM | 27.8 nM
GUGCCUUGGGAGAAGGCAGUAUGCAAAGCAUUCUGAGGAUAUCCAUACCGGAAACGGACAUGAGGAUCACCCAUGUGGCACAAA | – | – | 18.5 nM | 7.52 nM
GUGCGGGUGCCACAGGAUAUACGUGGAUCGACAUGAGGAUCACCCAUGUAUAUCCUAAUAAUUGCGUAGAAGGGUGGUCAGCCGU | – | – | 845 nM | 149 nM
GUGCUCGUGUAAGGAUAUGCAGCCGUUUCGGCUGCAGAAGGUACUAUAAUACAUGAGGAUCACCCAUGUCUCUAUUGUUUGGUG | – | – | 120 nM | 153 nM
GUGCUCGUGUGAGGAUAUGCUUCCGUUUCGGCUGCAGAAGGUACUAUUAUACAUGAGGAUCACCCAUGUCGCUUUUCUCCGGUG | – | – | 26.6 nM | 27.5 nM
GUGGACGUCGUAGGAUAUGUAGGAUAUUCCUACAUGAGGAUCACCCAUGUUGAAAUGGAAGAAGGACAGAAGGACGAUGUCCAG | – | – | 58.5 nM | 12.7 nM
GUGGUACAUGAGGAUCACCCAUGUCAGGAUAUCGCGUGGUUUUUUGCGGCCGCGCGCGCGAGAAGGGACGUCUU | 36.3 nM | 43.3 nM | – | –
GUGGUACAUGAGGAUCACCCAUGUGUGGGCGCAUGAGGAUAUGUCAGUCCCUGAAGUACGAUAGAAGGCAUGGUGA | – | – | 201 nM | 302 nM
GUGGUACAUGAGGAUCACCCAUGUUAGGAUAUCGCGUGAGGUUUUACUUCCGCACACACGAGAAGGGACGUCUU | 32.9 nM | 28 nM | – | –
GUGGUCAGACAUGAGGAUCACCCAUGUGGAAUAAAUAACAACUAGGAUAUAUAAUAUAGGAUAUAAUAGAAGGAGUGAUUGGUG | – | – | 141 nM | 188 nM
GUGGUCAGACAUGAGGAUCACCCAUGUGGAAUAAAUAAGGAGAAGGAUAUGCAAUAUAGGAUAUAGCAGAAGGUUUGGUUGGUG | – | – | 95.8 nM | 111 nM
GUGGUGCAUAUACGUGGAUGUACAUGAGGAUCACCCAUGUAAGAGGAUAUGCGGAUACUAGCUCAGCAGAAGGCUUACAAAUGA | 30.3 nM | 240 nM | – | –
GUGGUGGGUUGAGGAUAUUGGUUGUUGUUGUCCCACAUGAGGAUCACCCAUGUGGGUUGUGGUUUUGAGAAGGUUGGUUGCCGG | – | – | 18.8 nM | 16.6 nM
GUGGUUCUCGUAGGAUAUGUAGGAUAUGCCUACAUGAGGAUCACCCAUGUUCGCAUGGCAGAAGGACAGAAGGACGAUCACCAG | – | – | 54.6 nM | 27.7 nM
GUGUACAGAGGAUAUACAUAAGCUAGGAAACUAGCAUCCUCACAUGAGGAUCACCCAUGUAGAAGGCUGUACAC | 305 nM | 19.6 nM | – | –
GUGUACAGAGGAUAUGCACGAGUAGUUACGAAAGUAACUAUACAUGAGGAUCACCCAUGUAGAAGGCUGUACAC | 13.5 nM | 16.6 nM | – | –
GUGUAGAGAGGAUAUACAUGAGGAUCACCCAUGUGAAUAAGAUAGAAUAAGAUAAAGUGUAGAAGGUUUAGUGU | 43 nM | 34.2 nM | – | –
GUGUAGAUAGGAUAUACGUGAGUCUAGCGAAGCUAGAUUCUACAUGAGGAUCACCCAUGUAGAAGGGUCUACAC | 16.1 nM | 18.6 nM | – | –
GUGUAGAUAGGAUAUGCGUGAGUCUAGCGAAGCUAGGCUCUACAUGAGGAUCACCCAUGUAGAAGGGUCUACAC | 21 nM | 18.1 nM | – | –
GUGUAGAUAGGAUAUGCUGGAAUCUAGCGAAGCUAGGUUCUACAUGAGGAUCACCCAUGUAGAAGGGUCUACAC | 33.4 nM | 22.6 nM | – | –
GUGUAGAUAUCAGGAUAUCUAUUUCCUACAUGAGGAUCACCCAUGUAGAUGAUCACCCAUGUAAAGGAGAAGGGAUAUCUAUAC | – | – | 192 nM | 156 nM
GUGUCGGGAGGAUAUGCGUGGAUUGUUCUCGUAUGGUGUCUACAUGAGGAUCACCCAUGUAGAAGGUCUGGCGC | 20.8 nM | 61.1 nM | – | –
GUUAAGGUAGGAUAUACGAUAAUAUAGGGUAGAUAUAGAACACAUGAGGAUCACCCAUGUAGAAGGACCAAUUG | 29.5 nM | 88.9 nM | – | –
GUUAAUUUCGAAGGAUAUGGAUACAUGAGGAUCACCCAUGUAUAAAAUGAGAUCUAUUAUAUGAUCCAGAAGGUCGUUUUUUAU | 36.5 nM | 69.6 nM | – | –
GUUAGGCAUGUAGGAUAUCCAUUGCGUCGCGUUGGAGAAGGGCAGCACACAUGAGGAUCACCCAUGUGGUCUCCCAUGAUGUGU | 215 nM | 254 nM | – | –
GUUAGUAUCUAGGAUAUCUAGUACAUAGUAUCUAGAGAAGGAGAUACAUGAGGAUCACCCAUGUUCUGUGUUCU | 25.4 nM | 70.4 nM | – | –
